GPR7 antag = GPR7 receptor antagonists, primary screen, cell-based, fluorescence, single concentration; GPR7-expressing cells, fluorescence antagonist assay; AID 1861, 2009; inhibition, % at 4.4 µM; hit rate 1.1% among 290,000; in the data active means inhibition above about 16%, passing the limit was not always enough;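 further: cells stimulated with the agonist NPW; 0% = agonist with vehicle and 100% = vehicle without agonist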
Target sequence (P48145 whole entry, looked up): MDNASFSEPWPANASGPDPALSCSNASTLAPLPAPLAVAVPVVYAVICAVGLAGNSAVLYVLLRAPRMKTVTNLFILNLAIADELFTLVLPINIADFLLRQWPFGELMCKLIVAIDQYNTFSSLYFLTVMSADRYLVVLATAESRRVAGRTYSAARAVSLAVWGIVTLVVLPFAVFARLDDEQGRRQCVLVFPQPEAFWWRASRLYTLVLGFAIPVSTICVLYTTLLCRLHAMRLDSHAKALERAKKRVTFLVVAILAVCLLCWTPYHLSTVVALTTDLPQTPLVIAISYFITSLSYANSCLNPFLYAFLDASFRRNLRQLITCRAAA
MPTP block = mitochondrial permeability transition pore inhibitors, primary screen, biochemical, isolated mouse mitochondria, absorbance. AID 602449, 2012. Ca2+ swelling absorbance, 30 min. inhibition, % at 10 µM. hit rate 1.4% among 360,000;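 active means inhibition of 50% or more, scaled per plate between neutral and stimulator controls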;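 further: 0% = DMSO wells given calcium and 100% = 1 mM EGTA wells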
OX1R antag-1 = antagonists of human orexin 1 receptor (OX1R) | Orexin/Hypocretin receptor type 1 (Homo sapiens), O43613 | OX1R-expressing cells, FRET antagonist read-out | inhibition, % at 6.6 µM | hit rate 1.8% among 330,000; in the data active means inhibition mostly above about 38%, no sharp cut-off; inactive means mostly below about 40%;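 further: 0% = agonist challenge alone and 100% = reference antagonist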
OX1R antag-2 = OX1R (HCRTR1) antagonists, primary screen, fluorescence, CHO/OX1R cells, Fluo-8 calcium, orexin A; inhibition, % at 5 µM; Fluo-8 calcium fluorescence; AID 434989, 2010; hit rate 0.43% among 330,000;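 active means inhibition above its plate's threshold, mean inhibition of all tested compounds on the plate plus 3 SD, cut at about 37% in these data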;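 further: 0% = orexin A challenge wells and 100% = SB-334867-A antagonist wells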
CHO parental Ca = ATP-evoked calcium signal inhibitors, parental CHO, primary screen, counter-screen for OX1R antagonist project, cell-based, fluorescence, Fluo-8 calcium dye; hit rate 0.63% among 330,000; parental CHO-K1, ATP-induced calcium, Fluo-8 fluorescence; inhibition, % at 5.6 µM;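 active means inhibition above that plate's mean sample inhibition plus 3 SD, cut at about 26% in these data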;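 further: 0% = ATP-challenged DMSO wells and 100% = DMSO wells without ATP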
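Material: parental CHO cells / Compound: single nominal dose of 5.6 µM per compound / Signal: Fluo-8 fluorescence / Replicates: singlicate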
MPTP counter = fluorescence retest of MPTP screen hits in isolated mitochondria, single concentration; AID 624504, 2012; shares compounds with MPTP block; inhibition, % at 10 µM; hit rate 78% among 5,000; membrane potential, Rhodamine 123 fluorescence; in the data active means inhibition above about 22%;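 further: 0% = DMSO vehicle and 100% = positive control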
MPTP abs DR = mitochondrial permeability transition pore inhibitors, dose response, biochemical, absorbance, uHTS hits; isolated mitochondria swelling; IC50, µM; AID 651561, 2012; hit rate 58% among 780; shares compounds with MPTP block; in the data active means IC50 below about 20 µM
MPTP cs DR = fluorescent counter-screen in isolated mitochondria, dose response, counter-screen for MPTP inhibitor project, biochemical, fluorescence, uHTS hits; IC50, µM; shares compounds with MPTP block; isolated mitochondria counterscreen, fluorescence read-out; hit rate 49% among 780; in the data active means IC50 below about 80 µM
* marks the source's active call; other numbers are inactive results; i = inactive; / = no result given. Only some compounds are listed: those with a hit (about 3.8% of all), similar ones and a draw of the others.

SMILES	GPR7 antag	MPTP block	OX1R antag-1	OX1R antag-2	CHO parental Ca	MPTP counter	others
CC(NCc1ccc(Cl)cc1Cl)C(O)c1ccccc1 (stereo not given)	-5	1	6	-14	-18	/
CCc1cc2c(s1)NC(=O)CN=C2c1cccs1	3	0	17	-13	-15	/
CCOC(=O)C1(CCOc2ccccc2)CCN(Cc2ccc(C)s2)CC1	9	65*	16	7	-14	82*
CCOc1ccc(NC(=O)N2C[C@H]3C[C@@H](C2)c2cccc(=O)n2C3)cc1	-12	11	18	-10	-7	/
CC(C)n1c(=O)c(C=Nc2cccc([N+](=O)[O-])c2)c(O)n(CCc2ccccc2)c1=O	-10	4	23	-7	-10	/
Cc1cccc(CCNCc2cc3cccc(C)c3[nH]c2=O)c1	-6	67*	/	/	/	44*
CC(C)CCNC(=O)c1cc(C(=O)c2cc(F)ccc2O)cn(CCC(C)C)c1=O	-8	53*	9	-14	-19	-2	MPTP abs DR=i;MPTP cs DR=5.9*
C[C@]12C[C@H](O)[C@@H](O)CC1=CCC1C2CC[C@@]2(C)C1CC[C@@H]2O (stereo not given in full)	/	11	7	-2	-4	/
Fc1ccc(C(OCCN2CCCC2)c2ccc(F)cc2)cc1	14	-1	3	-22	-18	/
Cc1cccc(CCNCc2cc3cc(C)cc(C)c3[nH]c2=O)c1	-3	-2	14	-36	-8	/
O=C(CF)NC(NC(=S)Nc1cccc([N+](=O)[O-])c1)C(Cl)(Cl)Cl (stereo not given)	0	79*	20	-20	2	92*
CC(C)CCNC(=O)c1cc(C(=O)c2cc(Br)ccc2O)cn(CCC(C)C)c1=O	-16	93*	20	-30	-8	7	MPTP abs DR=>100;MPTP cs DR=<2.5*
C/C(=N\NC(N)=S)C1=CCC2C3CC[C@H]4CC(O)CC[C@]4(C)C3CC[C@]12C (stereo not given in full)	-16	65*	-3	-30	-14	14	MPTP abs DR=18*;MPTP cs DR=22*
CCCCCc1nc2ccccc2c(=O)n1-c1ccccc1[N+](=O)[O-]	-1	2	12	-40	-21	/
CC(NCc1cccc(Cl)c1Cl)C(O)c1ccccc1 (stereo not given)	-1	72*	9	-7	-23	-3	MPTP abs DR=>100;MPTP cs DR=>80
CCCCCc1nc2c(c(=O)c3ccccc3n2C)c(=O)n1C1CCCCCC1	-4	87*	19	-8	-15	-5
O=C1NC(=O)C(=Cc2ccc(-c3ccccc3[N+](=O)[O-])o2)C(=O)N1	16	51*	21	14	-3	47*
O=C(c1ccc(Cl)cc1)C1CCCN(Cc2ccc3ncccc3c2)C1 (stereo not given)	9	3	13	-24	-3	/
CCCCCCNC(=O)N[C@H](Cc1ccc(O)cc1)C(=O)NCCC[C@H]1CN2C(=NC[C@H]2CCC)N1CC1CCC1	/	/	35	-20	-20	/
O=C(Nc1ccc(Br)cc1)N1C[C@H]2C[C@@H](C1)c1cccc(=O)n1C2	20	-3	16	2	-13	/
c1ccc2c(N3CCNCC3)cccc2c1	/	70*	13	-11	3	-5	MPTP abs DR=19*;MPTP cs DR=>80
CC(C)(C)c1cc(C=C(C#N)C#N)cc(C(C)(C)C)c1O	/	108*	44*	-12	-5	89*
O=C1NC(=O)C(=Cc2ccc(-c3cc(Cl)ccc3[N+](=O)[O-])o2)C(=O)N1	-9	31	/	/	/	/
Fc1ccc(C(OCCN2CCN(CCCc3ccccc3)CC2)c2ccc(F)cc2)cc1	/	97*	6	1	21	3
O=C1N(c2ccc(Cl)cc2)C(c2cccnc2)N2CCCN12 (stereo not given)	-2	67*	5	1	5	104*
O=C(Nc1ccc(Cl)cc1)N1CC2CC(C1)c1cccc(=O)n1C2 (stereo not given)	2	60*	9	8	10	103*
Cc1ncc(CNC(=O)N(CCCl)N=O)c(N)n1	/	-3	16	-1	2	/
Cc1ccc(C(O)(c2ccc(C)c(C)c2)C2CN3CCC2CC3)cc1C (stereo not given)	31	1	0	-4	-12	/
Cc1ccccc1C(O)(Cc1ccccc1)C1CN2CCC1CC2 (stereo not given)	11	62*	17	-16	-9	-7	MPTP abs DR=16*;MPTP cs DR=>80

Assay outcomes from PubChem.
